MT1-MMP txn act = activates MT1-MMP transcription; HT1080 MT1-MMP promoter luciferase reporter, luminescence, overnight; stronger effect = higher value; activation factor at 10 µM; 0.16% of 86,000 active; AID 750;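 active means activation factor of at least 2 for MT1-MMP transcription at 10 µM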
SF1 activator = activators of human nuclear receptor SF-1. 1.9% of 65,000 active. activation, % at 10 µM. CHO-K1 Gal4-SF-1 LBD luciferase reporter; % increase over DMSO SF-1-specific signal. AID 522;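 active means activation above the mean activation of all tested compounds plus 3 SD, cut at about 50% in these data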
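Material: Gal4–SF-1 LBD one-hybrid luciferase reporter in CHO-K1 cells | Amount: 4,000 cells per well | Compound dosing: 10 µM single point, 1% DMSO | Schedule: 20 h compound treatment, 37 °C | Measured by: SteadyLite luciferase luminescence | Evaluation: Percent activation versus DMSO | Control set: DMSO-treated SF-1-transfected cells as negative, DMSO-treated mock-transfected cells lacking SF-1 as background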
M1 agonist = M1 muscarinic receptor agonism; 3% of 64,000 active; B-score at 10 µM; CHO-M1 cells, Fluo-4 calcium fluorescence, agonist mode; stronger effect = higher value;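 active means fluorescence rise, raw or as B-score row- and column-corrected plate score, outside the 99.7% band of its plate's samples, either direction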
M1 antagonist = blocks the rat M1 muscarinic receptor response to acetylcholine; CHO-M1 cells, Fluo-4 calcium, ACh EC80 antagonist mode; stronger effect = lower value; P08482; 3.4% of 64,000 active; B-score at 10 µM;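 active means calcium fluorescence response, raw or row-and-column corrected B-score, differing from the plate sample mean either way at a set confidence level, mostly lower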
Target sequence (P08482 whole entry, looked up): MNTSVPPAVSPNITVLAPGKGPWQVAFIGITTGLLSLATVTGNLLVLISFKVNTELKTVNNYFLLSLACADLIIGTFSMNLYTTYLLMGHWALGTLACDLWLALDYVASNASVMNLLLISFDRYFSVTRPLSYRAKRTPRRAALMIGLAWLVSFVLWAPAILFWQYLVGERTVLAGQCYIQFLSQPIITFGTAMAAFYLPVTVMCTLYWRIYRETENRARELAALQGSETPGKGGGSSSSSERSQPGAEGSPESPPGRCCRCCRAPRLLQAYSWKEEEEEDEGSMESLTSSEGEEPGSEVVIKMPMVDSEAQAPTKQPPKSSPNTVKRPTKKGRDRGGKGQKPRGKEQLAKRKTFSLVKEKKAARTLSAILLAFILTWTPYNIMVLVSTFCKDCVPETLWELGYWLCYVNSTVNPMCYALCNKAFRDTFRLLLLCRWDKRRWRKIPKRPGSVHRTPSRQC
RORa activator = activators of human nuclear receptor RORA. activation, % at 10 µM. CHO-K1 Gal4-RORA LBD luciferase reporter, luminescence; percent increase over mock-subtracted basal signal. P35398. 1.5% of 65,000 active;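 active means activation above the mean of all tested compounds plus 3 SD, cut at about 49% in these data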
Each line names hits and unclear results; the compound was inactive in the other large screens. In the library only some 6.3% were active in any assay of this set; here they are far more common.

O=c1c(-c2ccc(Cl)cc2)[n+]([O-])c2ccccc2n1O	M1 agonist 28
Cn1c(SCC(=O)Nc2ccccc2F)nnc1-c1cc2ccccc2o1	none (no result: SF1 activator, M1 agonist, M1 antagonist, RORa activator)
CC1(C)CC(=O)C2=C(C1)N(Cc1cccnc1)C(=O)C2(NC(=O)c1ccc(F)cc1)C(F)(F)F (configuration not stated)	none (no result: SF1 activator, M1 agonist, M1 antagonist, RORa activator)
O=c1[nH]c(CSc2nnc(NCCCN3CCOCC3)s2)nc2cc(Cl)ccc12	none
COc1ccc(-c2nc(CSCC(=O)N3CCN(C(=O)c4ccco4)CC3)c(C)o2)cc1OC	none
CCOc1ccc(S(=O)(=O)NCc2ccncc2)cc1	none (no result: SF1 activator, M1 agonist, M1 antagonist, RORa activator)
Cn1c(=O)c2c(nc(Oc3ccccn3)n2C)n(C)c1=O	none
COc1ccccc1NC(=O)CN1C(=O)C(C)Oc2ccccc21 (configuration not stated)	M1 agonist -3.4
CC(C)Oc1ccc(/C=N/NC(=O)C(CSCc2ccccc2)NC(=O)c2ccc([N+](=O)[O-])cc2)cc1 (configuration not stated)	none (no result: SF1 activator, M1 agonist, M1 antagonist, RORa activator)
COc1ccc(CNc2ccc3c(c2)nc(C)n3C)cc1	SF1 activator 78.7
COc1ccc2oc(=O)c(C(=O)N3CCN(c4ccccc4)CC3)cc2c1	none
COc1cc2c(C(=O)N3CCN(c4cccc(Cl)c4)CC3)cn(CC(C)C)c(=O)c2cc1OC	none (no result: SF1 activator, M1 agonist, M1 antagonist, RORa activator)
O=C(Nc1nc2ccccc2s1)C1CCCO1 (configuration not stated)	SF1 activator 59.0
Cc1cccc(-c2nc(C#N)c(NC3CCCCC3)o2)c1	SF1 activator 50
Cn1c(=O)n(C)c2cc(NS(=O)(=O)c3ccc4c(c3)CCCC4)ccc21	none
Cn1c(SCc2ccc(F)cc2)nnc1-c1cccs1	SF1 activator 51
c1ccc(CCc2nc(-c3ccccn3)no2)cc1	RORa activator 54
CCC(=O)Nc1cc(NC(=O)CSc2ncc(-c3ccc(F)cc3)n2Cc2ccco2)ccc1C	MT1-MMP txn act 2.1, SF1 activator 69, RORa activator 55
O=c1oc2ccccc2cc1-c1cn2cccnc2n1	RORa activator 55
O=C1CN(C(=O)COC(=O)C2=COCCO2)c2ccccc2N1	none
Cc1ccc(C(=O)Nc2ccc3c(c2)ncn3C)cc1	RORa activator 52.0
Cc1nn(C(=O)c2ccc3c(c2)OCO3)c(N)c1-c1ccccc1	none
CCc1ccc(C(=O)NCc2cccs2)s1	SF1 activator 70
CCOC(=O)Nc1cccc(NC(=O)c2cc(OC)cc(OC)c2)c1	none
COc1ccccc1-n1c(C)cc(C=O)c1C	none (no result: SF1 activator, M1 agonist, M1 antagonist, RORa activator)
CCN(C)c1ccc(/C=N\n2nnnc2N)cc1	SF1 activator 86.9, RORa activator 66.7
Cc1cccn2c(=O)c3cc(C#N)c(=NC(=O)c4ccccc4)n(Cc4ccco4)c3nc12	M1 agonist 19
O=C(Nc1ccc2c(c1)CCC2)C1CCCN(c2ncccn2)C1 (configuration not stated)	SF1 activator 69
O=C(Nc1ccc(Oc2ccccc2)cc1)C1CCCO1 (configuration not stated)	SF1 activator 58.0
COC(=O)[C@@]1(Cc2ccccc2)[C@H]2c3cc(C(=O)N(C)C)n(Cc4ccc(O)c(OC)c4)c3C[C@H]2CN1C(=O)c1ccccc1	none (no result: SF1 activator, M1 agonist, M1 antagonist, RORa activator)
Cc1cccc(NC(=O)Cc2noc3ccccc23)c1	MT1-MMP txn act 2.1 (no result: SF1 activator, M1 agonist, M1 antagonist, RORa activator)
CCOc1ncccc1C(=O)Nc1ccc(-c2cn3ccsc3n2)cc1	none
COc1ccc(N2CCN(CCNC(=O)c3ccc(NC(=O)C4CCCO4)cc3)CC2)cc1 (configuration not stated)	M1 agonist -2.79
CCS(=O)(=O)Nc1ccc2c(c1)N(C(C)=O)c1ccccc1CC2	none
CC1=CC(C)=Nc2ccc(C)cc2N1	SF1 activator 76, RORa activator 58
CCNC(=O)c1cc2c(=O)n3cccc(C)c3nc2n(CCc2ccccc2)c1=N	none
CCC(=O)Nc1cccc(NC(=O)c2cc3ccccc3o2)c1	RORa activator 58.1
O=C(NCCN1CCOCC1)Nc1ccccc1	none (no result: SF1 activator, M1 agonist, M1 antagonist, RORa activator)
CCOC(=O)c1sc(NC(=O)c2ccc3ncsc3c2)nc1C	SF1 activator 76
CN(C)S(=O)(=O)c1ccc(C(=O)NCCOc2ccccc2)cc1	SF1 activator 56.3
Cc1ccc2[nH]c3c(c2c1)CN(C(=O)CN1CCN(c2ccccc2F)CC1)CC3	none
FC(F)(F)C(Oc1nc(Nc2ccc(Cl)cc2)nc(N2CCOCC2)n1)C(F)(F)F	none (no result: SF1 activator, M1 agonist, M1 antagonist, RORa activator)
COCC(C)NC(=O)c1noc2c1CCc1cc(OC)ccc1-2 (configuration not stated)	SF1 activator 67.6
O=C(Nc1ccc(Cl)cc1)NC1CCCCC1	none (no result: SF1 activator, M1 agonist, M1 antagonist, RORa activator)
Cc1ccc(Cl)cc1N1CCN(C(=O)C2CCN(S(=O)(=O)c3cccnc3)CC2)CC1	none (no result: MT1-MMP txn act)
COc1ccc2c(c1OC)C(=O)N1c3ccccc3SC21 (configuration not stated)	SF1 activator 72.0
CCn1c(C(=O)OC)cc2c1ccn2-c1ccc(F)cc1	SF1 activator 53, RORa activator 60
Cc1nnc(NC(=O)c2ccc3c(c2)C(=O)N(CCC(C)C)C3=O)s1	none (no result: SF1 activator, M1 agonist, M1 antagonist, RORa activator)
Cn1nc(-c2ccccc2)c(-c2nc(-c3cccc(Cl)c3)no2)c1Cl	none (no result: SF1 activator, M1 agonist, M1 antagonist, RORa activator)
COc1ccc2c(c1)c1ncn(CCN3CCCC3)c(=O)c1n2C	none
COc1ccc2c(c1OC)C(=O)N1c3ccccc3COC21 (configuration not stated)	SF1 activator 51.1, RORa activator 81.9
CCc1ccc(C(=O)NC2CCCCC2)s1	SF1 activator 59, RORa activator 55
c1ccc(-c2cnc(CSc3nnc4ccccn34)o2)cc1	SF1 activator 71
CCOC(=O)C1=C(C)N(CCCC(=O)NCc2ccc3c(c2)OCO3)C(=O)NC1c1ccc(Br)cc1 (configuration not stated)	none (no result: SF1 activator, M1 agonist, M1 antagonist, RORa activator)
COc1ccccc1N(CN1CCCC1=O)C(=O)COc1ccccc1	none
Cc1ccccc1NC(=O)COC(=O)CN1C(=O)NC(C)(C)C1=O	none (no result: SF1 activator, M1 agonist, M1 antagonist, RORa activator)
CSc1ccc(/C=N/n2nnnc2N)cc1	RORa activator 51.3 (no result: M1 agonist, M1 antagonist)
CCCCOc1ccc(C)cc1CN(CCO)CCO	M1 antagonist 2.1
CCOc1ccc(-c2noc(-c3cccnc3)n2)cc1OC	RORa activator 57
Nc1nnnn1/N=C/c1ccc(O)cc1	none (no result: SF1 activator, M1 agonist, M1 antagonist, RORa activator)
O=C(Nc1cccc(C(F)(F)F)c1)C1CCCN(c2ncccn2)C1 (configuration not stated)	none
CC(=O)n1c(Cl)c(NC(=O)CCl)c2ccccc21	none (no result: SF1 activator, M1 agonist, M1 antagonist, RORa activator)
COC(=O)C1(CC(C)C)C=CC[N+]1(C)C (configuration not stated)	none (no result: SF1 activator, M1 agonist, M1 antagonist, RORa activator)
CCOc1cc(-c2cc(-c3ccccc3)nc(N)c2C#N)ccc1O	none (no result: SF1 activator, M1 agonist, M1 antagonist, RORa activator)
O=c1c(-c2ccc(F)cc2)coc2cc(O)ccc12	SF1 activator 63, RORa activator 84
CC1Cc2ccccc2N1C(=O)C1CCCN(S(=O)(=O)c2cccc3cccnc23)C1 (configuration not stated)	none
COC(=O)c1[nH]c2ccc(C)cc2c1NC(=O)CN1CCCCC1C (configuration not stated)	none (no result: MT1-MMP txn act, M1 agonist, M1 antagonist)
CCCN(CCC)CCNC(=O)c1cc2c(=O)n(C)c3ccccc3c2n1C	none
CCC(=O)Nc1c(C#N)c2nc3ccccc3nc2n1-c1ccc(C)cc1	M1 agonist 4.31
CCCCNC(=O)c1cc2c(=O)n3cccc(C)c3nc2n1C	none
c1coc(-c2nc3c4c5c(sc4ncn3n2)CCCC5)c1	none

Screening results as filed in PubChem BioAssay.
